Data: ChEMBL document CHEMBL3232774, “Symmetric bis-chalcones as a new type of breast cancer resistance protein inhibitors with a mechanism different from that of chromones” (J Med Chem, 2014)
pEC50, pIC50: −log10 of the molar value.

Key:
ABCG2 = target: T1, ABCG2 (Homo sapiens, UniProt Q9UNQ0); assay: Inhibition of ABCG2 (unknown origin) transfected in HEK293 cells assessed as inhibition of mitoxantrone efflux at 5 uM after 30 mins by flow cytometry relative to control; assay type: cell-based; conditions: HEK293 cells transfected with ABCG2, probe mitoxantrone
T1 sequence (Q9UNQ0 whole entry): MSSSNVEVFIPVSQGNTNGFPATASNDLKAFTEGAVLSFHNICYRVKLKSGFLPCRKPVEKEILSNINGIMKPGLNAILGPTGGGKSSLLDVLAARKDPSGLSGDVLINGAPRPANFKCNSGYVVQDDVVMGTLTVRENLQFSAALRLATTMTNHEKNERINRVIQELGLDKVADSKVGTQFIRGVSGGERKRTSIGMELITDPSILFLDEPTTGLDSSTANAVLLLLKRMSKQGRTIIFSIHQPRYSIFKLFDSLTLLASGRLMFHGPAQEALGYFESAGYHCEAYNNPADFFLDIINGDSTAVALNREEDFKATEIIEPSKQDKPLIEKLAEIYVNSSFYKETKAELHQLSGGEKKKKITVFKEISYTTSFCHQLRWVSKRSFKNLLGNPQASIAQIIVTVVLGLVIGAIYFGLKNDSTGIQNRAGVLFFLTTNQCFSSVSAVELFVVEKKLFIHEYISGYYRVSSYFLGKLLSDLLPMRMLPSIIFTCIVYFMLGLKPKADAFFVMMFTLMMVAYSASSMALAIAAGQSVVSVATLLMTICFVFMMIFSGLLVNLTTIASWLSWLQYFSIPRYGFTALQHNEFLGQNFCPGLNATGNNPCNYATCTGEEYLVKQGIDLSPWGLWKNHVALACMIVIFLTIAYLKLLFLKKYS
How it was run: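 HEK293-ABCG2 cells (1.5 × 10⁵/well, grown 48 h) exposed to 5 μM mitoxantrone for 30 min at 37 °C with compound (increasing concentrations up to 10 μM); washed, trypsinized, FL4 flow cytometry, ≥10 000 events.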

HEK293 [1] = assay: Cytotoxicity against HEK293 cells overexpressing ABCG2 after 72 hrs by MTT assay; assay type: ADME, cell-based; conditions: Homo sapiens, HEK293, 72 h
How it was run: (§1)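 HEK293-ABCG2 and vector-control HEK293-pcDNA3.1 cells were seeded at 1 × 10⁴/well and grown 24 h, then exposed 72 h to mitoxantrone (0–25 nM). ABCG2 cells were also given bis-chalcone at 0.1 or 0.5 μM. MTT was added for 4 h, formazan dissolved in DMSO/ethanol (1:1) and read at 570 nm. IC50 = mitoxantrone concentration giving 50% survival.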

HEK293 [2] = assay: Cytotoxicity against HEK293 cells after 72 hrs by MTT assay; assay type: cell-based; conditions: Homo sapiens, HEK293, 72 h; how it was run: as §1
[3] = target: T2, Broad substrate specificity ATP-binding cassette transporter ABCG2 (Homo sapiens, UniProt Q9UNQ0); assay: Inhibition of ABCG2 (unknown origin) transfected in HEK293 cells assessed as inhibition of mitoxantrone efflux after 30 mins by flow cytometry relative to control; assay type: cell-based
T2 sequence (Q9UNQ0 whole entry): T1 sequence (Q9UNQ0 whole entry)

[4] = target: ATP-dependent translocase ABCB1 (Homo sapiens, UniProt P08183); assay: Inhibition of ABCB1 (unknown origin) transfected in mouse NIH/3T3 cells assessed as inhibition of mitoxantrone efflux up to 10 uM after 30 mins by flow cytometry relative to control; assay type: cell-based; conditions: nih/3t3, 0.5 h
How it was run: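 NIH-3T3-ABCB1 cells (1.5 × 10⁵/well, 48 h, kept in 60 ng/mL colchicine) were given 5 μM mitoxantrone for 30 min at 37 °C with bis-chalcone at 1 or 10 μM. Fluorescence was read by FL4 flow cytometry, ≥10 000 events. Inhibition was expressed relative to parental NIH-3T3 cells, whose maximal accumulation was taken as complete inhibition.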

[5] = target: Multidrug resistance-associated protein 1 (Homo sapiens, UniProt P33527); assay: Inhibition of ABCC1 (unknown origin) transfected in HEK293 cells assessed as inhibition of calcein-AM efflux up to 10 uM after 30 mins by flow cytometry relative to control; assay type: cell-based; conditions: hek293, 0.5 h
How it was run: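 HEK293-ABCC1 cells (2 × 10⁵/well, kept in 200 μg/mL hygromycin B) were exposed to 0.2 μM calcein-AM for 30 min at 37 °C with bis-chalcone at 1 or 10 μM. Calcein was read by FL1 flow cytometry, ≥10 000 events. Inhibition was expressed relative to HEK293/pcDNA5 cells, whose maximal accumulation equals complete inhibition.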

[6] = target: T2, Broad substrate specificity ATP-binding cassette transporter ABCG2; assay: Inhibition of ABCG2 (unknown origin)-mediated mitoxantrone efflux transfected in HEK293 cells assessed as potentiation of mitoxantrone-induced cytotoxicity at 0.5 uM after 72 hrs by MTT assay; assay type: cell-based; conditions: hek293, 72 h; how it was run: as §1
HEK293 [7] = assay: Cytotoxicity against HEK293 cells overexpressing ABCG2 at 0.5 uM after 72 hrs by MTT assay; assay type: ADME, cell-based; conditions: human, hek293, 72 h; how it was run: as §1
[8] = target: T2, Broad substrate specificity ATP-binding cassette transporter ABCG2; assay: Inhibition of human ABCG2 transfected in Sf9 insect cells assessed as inhibition of basal ATPase activity in absence of substrate drug after 30 mins by colorimetry; conditions: sf9, 0.5 h
How it was run: (§2)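 Cholesterol-loaded membranes from Sf9 cells overexpressing human ABCG2 (0.5 mg/mL; 10 μg/sample) in 50 mM Tris-HCl, 50 mM NaCl, pH 8.0, with or without 0.33 mM orthovanadate, no transport substrate; started with 3.9 mM ATP-Mg, 30 min at 37 °C; stopped with SDS; phosphate released read with molybdate/ascorbic acid at 880 nm; vanadate-sensitive basal activity taken as 100%.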

ABCG2 ATPase [9] = target: T3, ABCG2 ATPase (Homo sapiens, UniProt Q9UNQ0); assay: (§3) Inhibition of human ABCG2 ATPase activity transfected in Sf9 insect cells using quercetin as substrate after 30 mins by colorimetry relative to control; conditions: human, Sf9 insect cells transfected with human ABCG2, probe quercetin; read-out: Imax
T3 sequence (Q9UNQ0 whole entry): T1 sequence (Q9UNQ0 whole entry)
How it was run: (§4)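 Vanadate-sensitive ATPase of cholesterol-loaded human ABCG2 Sf9 membranes (0.5 mg/mL; 10 μg/sample), 50 mM Tris-HCl/50 mM NaCl pH 8.0, with 2 μM quercetin. ATP-Mg 3.9 mM, 30 min, 37 °C. Phosphate measured colorimetrically at 880 nm. Coupled activity = total minus basal, taken as 100%. IC50 is the concentration giving 50% inhibition.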

[10] = target: T2, Broad substrate specificity ATP-binding cassette transporter ABCG2; assay: as §3; how it was run: as §4
ABCG2 ATPase [11] = target: T3, ABCG2 ATPase; assay: Activation of human ABCG2 transfected in Sf9 insect cells assessed as stimulation of basal ATPase activity in absence of substrate drug after 30 mins by colorimetry; conditions: Sf9 insect cells transfected with human ABCG2, read-out: FC; how it was run: as §2
[12] = system: ATP-binding cassette sub-family G member 2 (Homo sapiens); assay: Inhibition of ABCG2-mediated mitoxantrone efflux in mitoxantrone-selected human PANC1 cells overexpressing ABCG2; conditions: PANC-1
[13] = target: T2, Broad substrate specificity ATP-binding cassette transporter ABCG2; assay: Inhibition of ABCG2 (unknown origin) transfected in HEK293 cells assessed as inhibition of mitoxantrone efflux at 5 uM after 30 mins in presence of 0.1 uM (2E,2'E)-1,1'-(1,4-Phenylene)bis(3-(2,6-dimethoxyphenyl)-prop-2-en-1-one) by flow cytometry; assay type: cell-based

Multidrug resistance-associated protein 1, sequence (P33527 whole entry): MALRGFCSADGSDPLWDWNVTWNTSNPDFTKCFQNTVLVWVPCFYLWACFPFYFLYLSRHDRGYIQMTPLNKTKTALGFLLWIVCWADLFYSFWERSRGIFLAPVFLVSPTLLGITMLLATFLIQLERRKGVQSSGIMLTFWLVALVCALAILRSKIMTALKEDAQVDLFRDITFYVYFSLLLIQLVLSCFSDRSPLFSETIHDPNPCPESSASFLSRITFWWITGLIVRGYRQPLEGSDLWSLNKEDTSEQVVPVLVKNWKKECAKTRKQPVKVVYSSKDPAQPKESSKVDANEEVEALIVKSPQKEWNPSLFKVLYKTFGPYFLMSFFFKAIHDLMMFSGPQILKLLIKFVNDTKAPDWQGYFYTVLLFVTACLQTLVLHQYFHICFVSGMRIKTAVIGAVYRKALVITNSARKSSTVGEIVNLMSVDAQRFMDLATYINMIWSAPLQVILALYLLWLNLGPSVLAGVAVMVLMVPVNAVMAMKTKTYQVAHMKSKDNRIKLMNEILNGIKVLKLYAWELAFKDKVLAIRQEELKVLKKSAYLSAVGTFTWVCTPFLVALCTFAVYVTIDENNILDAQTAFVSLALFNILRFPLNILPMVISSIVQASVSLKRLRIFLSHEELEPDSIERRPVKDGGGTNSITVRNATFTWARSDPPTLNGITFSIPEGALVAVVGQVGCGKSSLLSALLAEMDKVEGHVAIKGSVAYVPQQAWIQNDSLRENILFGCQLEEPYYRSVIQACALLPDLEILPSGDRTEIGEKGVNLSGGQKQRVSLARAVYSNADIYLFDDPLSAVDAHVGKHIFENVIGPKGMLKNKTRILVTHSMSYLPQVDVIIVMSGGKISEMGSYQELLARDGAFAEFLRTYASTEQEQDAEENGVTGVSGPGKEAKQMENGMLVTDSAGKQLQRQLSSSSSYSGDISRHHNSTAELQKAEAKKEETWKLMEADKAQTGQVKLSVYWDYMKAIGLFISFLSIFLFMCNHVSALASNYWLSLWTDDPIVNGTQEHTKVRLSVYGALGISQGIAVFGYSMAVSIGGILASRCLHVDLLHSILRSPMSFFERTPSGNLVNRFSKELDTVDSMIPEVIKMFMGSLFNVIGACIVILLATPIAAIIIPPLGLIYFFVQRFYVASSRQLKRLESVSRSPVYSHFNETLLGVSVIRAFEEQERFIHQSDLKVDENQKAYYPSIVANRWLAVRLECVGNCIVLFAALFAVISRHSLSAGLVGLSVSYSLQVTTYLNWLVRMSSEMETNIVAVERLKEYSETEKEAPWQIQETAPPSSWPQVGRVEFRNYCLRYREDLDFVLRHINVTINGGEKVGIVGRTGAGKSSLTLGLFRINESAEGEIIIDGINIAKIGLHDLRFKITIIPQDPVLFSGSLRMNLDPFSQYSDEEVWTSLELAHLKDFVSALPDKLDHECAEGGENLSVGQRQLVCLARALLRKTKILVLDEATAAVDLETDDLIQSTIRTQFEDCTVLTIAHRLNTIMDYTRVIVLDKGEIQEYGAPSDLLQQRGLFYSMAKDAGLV
ATP-dependent translocase ABCB1, sequence (P08183 whole entry): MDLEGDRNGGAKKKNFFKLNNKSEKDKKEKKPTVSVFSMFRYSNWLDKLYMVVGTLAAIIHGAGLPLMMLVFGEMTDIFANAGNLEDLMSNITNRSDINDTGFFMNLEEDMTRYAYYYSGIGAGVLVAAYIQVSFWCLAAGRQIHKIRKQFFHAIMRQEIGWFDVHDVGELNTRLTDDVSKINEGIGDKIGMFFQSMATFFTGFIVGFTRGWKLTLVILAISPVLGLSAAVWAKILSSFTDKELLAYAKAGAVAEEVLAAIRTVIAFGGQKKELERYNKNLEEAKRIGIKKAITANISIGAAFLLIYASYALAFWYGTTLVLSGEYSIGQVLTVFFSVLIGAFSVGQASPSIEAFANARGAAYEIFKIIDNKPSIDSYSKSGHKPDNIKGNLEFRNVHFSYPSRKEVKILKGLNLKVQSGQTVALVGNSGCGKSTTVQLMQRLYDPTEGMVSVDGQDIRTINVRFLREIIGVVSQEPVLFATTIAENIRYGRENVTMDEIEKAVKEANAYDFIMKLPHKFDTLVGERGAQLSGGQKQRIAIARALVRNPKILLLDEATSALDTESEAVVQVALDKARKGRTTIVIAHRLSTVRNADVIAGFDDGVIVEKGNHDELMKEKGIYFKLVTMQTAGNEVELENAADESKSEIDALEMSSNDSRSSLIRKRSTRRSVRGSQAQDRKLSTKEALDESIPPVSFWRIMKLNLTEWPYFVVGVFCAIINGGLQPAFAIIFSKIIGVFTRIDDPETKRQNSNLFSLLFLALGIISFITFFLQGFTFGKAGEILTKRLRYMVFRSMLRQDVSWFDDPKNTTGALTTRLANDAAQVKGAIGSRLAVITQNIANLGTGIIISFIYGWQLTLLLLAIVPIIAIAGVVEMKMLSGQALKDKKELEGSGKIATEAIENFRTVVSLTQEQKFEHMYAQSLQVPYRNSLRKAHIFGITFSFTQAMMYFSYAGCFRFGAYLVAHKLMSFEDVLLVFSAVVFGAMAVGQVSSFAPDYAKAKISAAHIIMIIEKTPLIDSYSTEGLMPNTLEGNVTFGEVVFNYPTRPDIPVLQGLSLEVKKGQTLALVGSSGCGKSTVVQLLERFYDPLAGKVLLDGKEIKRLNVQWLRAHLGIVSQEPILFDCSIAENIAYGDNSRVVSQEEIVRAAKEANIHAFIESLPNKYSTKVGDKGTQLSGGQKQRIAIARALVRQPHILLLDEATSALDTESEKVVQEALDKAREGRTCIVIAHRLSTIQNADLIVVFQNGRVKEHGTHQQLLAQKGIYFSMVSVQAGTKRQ

Compound | inhibition at 0.5 h, 5 µM (ABCG2) [%] | pEC50 [3] | further results
O=C(O)c1ccc(C(=O)/C=C/c2ccc(/C=C/C(=O)c3ccc(C(=O)O)cc3)cc2)cc1 | 0 |  | 
COc1ccc(/C=C/C(=O)c2ccc(C(=O)/C=C/c3ccc(OC)cc3)cc2)cc1 | 18 |  | 
CN(C)c1ccc(/C=C/C(=O)c2ccc(C(=O)/C=C/c3ccc(N(C)C)cc3)cc2)cc1 | 34 |  | 
O=C1c2c(O)ccc(O)c2C(=O)c2c(NCCNCCO)ccc(NCCNCCO)c21 [MITOXANTRONE] |  |  | pIC50 (HEK293 [1]): 7.58; pIC50 (HEK293 [2]): 8.00
COc1cc(OC)cc(C(=O)/C=C/c2ccc(/C=C/C(=O)c3cc(OC)cc(OC)c3)cc2)c1 | 78 | 6.30 | inhibition (INH) [4]: Not Active; inhibition (INH) [5]: Not Active; inhibition (INH) [6]: Active; Activity (HEK293 [7]): Non-toxic; inhibition (INH) [8]: Not Active; Emax at 0.5 h (ABCG2 ATPase [9]): 72%; pIC50 [10]: 6.57; fold induction at 0.5 h (ABCG2 ATPase [11]): 1.8; pEC50 [12]: 6.68
O=C(/C=C/c1ccc(/C=C/C(=O)c2ccccc2)cc1)c1ccccc1 | 25 |  | 
O=C(/C=C/c1cccc2ccccc12)c1ccc(C(=O)/C=C/c2cccc3ccccc23)cc1 | 13 |  | 
COc1cc(OC)c(C(=O)/C=C/c2ccc(/C=C/C(=O)c3c(OC)cc(OC)cc3OC)cc2)c(OC)c1 | 66 | 5.74 | 
COc1cc(OC)c(C(=O)/C=C/c2ccc(/C=C/C(=O)c3cc(OC)c(OC)cc3OC)cc2)cc1OC | 41 |  | 
COc1ccc(OC)c(C(=O)/C=C/c2ccc(/C=C/C(=O)c3cc(OC)ccc3OC)cc2)c1 | 74 | 5.89 | 
CN(C)c1ccc(/C=C/C(=O)c2ccc(C(=O)/C=C/c3ccc(N(C)C)c4ccccc34)cc2)c2ccccc12 | 17 |  | 
COc1ccc(C(=O)/C=C/c2ccc(/C=C/C(=O)c3ccc(OC)c(OC)c3)cc2)cc1OC | 97 | 6.10 | 
COc1cc(C(=O)/C=C/c2ccc(/C=C/C(=O)c3ccc(O)c(OC)c3)cc2)ccc1O | 28 |  | 
COc1ccc(/C=C/C(=O)c2ccc(C(=O)/C=C/c3ccc(OC)c(OC)c3OC)cc2)c(OC)c1OC | 86 | 5.85 | 
COc1cc(OC)c(/C=C/C(=O)c2ccc(C(=O)/C=C/c3c(OC)cc(OC)cc3OC)cc2)c(OC)c1 | 92 | 6.40 | 
COc1cccc(C(=O)/C=C/c2ccc(/C=C/C(=O)c3cccc(OC)c3)cc2)c1 | 73 | 5.64 | 
COc1cc(OC)c(OC)cc1/C=C/C(=O)c1ccc(C(=O)/C=C/c2cc(OC)c(OC)cc2OC)cc1 | 96 | 6.52 | 

Compound | inhibition at 0.5 h, 5 µM (ABCG2) [%] | pEC50 [3] | further results
COc1ccccc1C(=O)/C=C/c1ccc(/C=C/C(=O)c2ccccc2OC)cc1 | 95 | 5.96 | 
COc1ccc(OC)c(/C=C/C(=O)c2ccc(C(=O)/C=C/c3cc(OC)ccc3OC)cc2)c1 | 96 | 6.15 | 
O=C(/C=C/c1ccc(/C=C/C(=O)c2ccc3c(c2)OCO3)cc1)c1ccc2c(c1)OCO2 | 19 |  | 
COc1ccc(C(=O)/C=C/c2ccc(/C=C/C(=O)c3ccc(OC)cc3OC)cc2)c(OC)c1 | 86 | 6.05 | 
COc1ccc2[nH]cc(CCNC(=O)c3cc(=O)c4c(OCc5ccc(Br)cc5)cccc4o3)c2c1 |  | 7.03 | inhibition (INH) [8]: Active; pEC50 [13]: 7.51
COc1cc(/C=C/C(=O)c2ccc(C(=O)/C=C/c3cc(OC)c(OC)c(OC)c3)cc2)cc(OC)c1OC | 43 |  | 
O=C(/C=C/c1ccccc1)c1ccc(C(=O)/C=C/c2ccccc2)cc1 | 13 |  | 
COc1cc(C(=O)/C=C/c2ccc(/C=C/C(=O)c3cc(OC)c(OC)c(OC)c3)cc2)cc(OC)c1OC | 73 | 5.96 | 
COc1ccc(/C=C/C(=O)c2ccc(C(=O)/C=C/c3ccc(OC)c(OC)c3)cc2)cc1OC | 63 | 5.68 | 
O=C(/C=C/c1ccc2nccnc2c1)c1ccc(C(=O)/C=C/c2ccc3nccnc3c2)cc1 | 18 |  | 
COc1ccc(C(=O)/C=C/c2ccc(/C=C/C(=O)c3ccc(OC)cc3)cc2)cc1 | 27 |  | 
O=C(/C=C/c1ccc2ccccc2c1)c1ccc(C(=O)/C=C/c2ccc3ccccc3c2)cc1 | 7 |  | 
O=C(O)c1ccc(/C=C/C(=O)c2ccc(C(=O)/C=C/c3ccc(C(=O)O)cc3)cc2)cc1 | 2 |  | 
O=C(/C=C/c1ccc2c(c1)OCO2)c1ccc(C(=O)/C=C/c2ccc3c(c2)OCO3)cc1 | 11 |  | 
O=C(/C=C/c1ccc(/C=C/C(=O)c2cccc3ccccc23)cc1)c1cccc2ccccc12 | 23 |  | 
COc1cc(/C=C/C(=O)c2ccc(C(=O)/C=C/c3ccc(O)c(OC)c3)cc2)ccc1O | 0 |  | 
O=C(/C=C/c1ccc(/C=C/C(=O)c2ccc3ccccc3c2)cc1)c1ccc2ccccc2c1 | 45 |  | 
